Out of some 360,000 compounds screened, about 770 (0.21%) were called active. The entries come from a sample that favours actives as a whole. A number with no mark means an inactive call.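 The calls were made as follows: active = inhibition at least 30% at 10 µM, raw YFP signal under a set limit, fluorescence ratio 0.5 to 1.5; inactive = the rest.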
Target: Sentrin-specific protease 1 (Homo sapiens) (UniProt Q9P0U3)
Assay: blockers of SENP1 SUMO protease activity – biochemical, FRET, uHTS, primary screen (AID 624204);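 also: 0% = enzyme with DMSO and 100% = no enzyme wells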
Conditions: recombinant SENP1 catalytic domain, CyPet-SUMO1-YPet FRET cleavage; at 10 µM; stronger effect = higher value
Outline: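 Material: hSENP1 catalytic domain, recombinant; medium: Tris pH 8 with BME, BSA, NP40 and catalase; compound: single concentration of 10 µM compound, 0.5% DMSO final; technique: FRET read of cyan and yellow fluorescence; timing: 50 min enzyme reaction, room temperature, light-protected; reagent: SFCypet-SUMO1-SFYpet substrate at 25 nM; control set: no-enzyme low, enzyme-DMSO high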

Chain of Sentrin-specific protease 1 (Homo sapiens) (Q9P0U3 419-644 limits assumed): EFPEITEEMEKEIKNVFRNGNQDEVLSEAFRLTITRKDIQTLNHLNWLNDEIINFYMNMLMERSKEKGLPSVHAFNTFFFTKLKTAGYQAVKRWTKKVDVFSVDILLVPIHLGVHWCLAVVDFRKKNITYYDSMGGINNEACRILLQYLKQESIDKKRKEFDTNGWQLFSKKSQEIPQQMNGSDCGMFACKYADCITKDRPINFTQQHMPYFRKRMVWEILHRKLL

Row | Structure (SMILES) | inhibition
1 | CCCOC(=O)C1C2c3ccccc3C(c3ccccc32)C1C(=O)O (stereo not given) | -1.79%
2 | CC(CC(C#N)(c1ccccc1)c1ccccc1)N1CCCCC1 (stereo not given) | 1.04%
3 | COc1ccccc1N=Nc1c(O)[nH]c(=S)[nH]c1=O | 48.9% (active)
4 | O=C1N=c2ccccc2=C/C1=C\c1c(O)[nH]c(=S)[nH]c1=O | -11.3%
5 | CCOCCc1c(O)[nH]c(=S)[nH]c1=O | -0.672%

Reference: PubChem BioAssay AID624204 (Sanford-Burnham Center for Chemical Genomics, 2012)
